Source: ChEMBL document CHEMBL2150858 (J Med Chem, 2011)
≈ marks a conversion by molar mass, not a printed value. Calls of active or inactive are those of the source. No cut-off for these calls is given here.

Legend:
Malme-3M = experiment: Induction of cell growth in human MALME-3M cells at 10 uM; type: functional
Aorta [1] = experiment: Antiangiogenic activity in Fischer rat aorta fragments assessed as vessel outgrowth at 100 ug/mL after 5 days relative to PI-88; type: functional
[2] = molecular target: Serine/threonine-protein kinase pim-1 (Homo sapiens, UniProt P11309); experiment: Inhibition of human recombinant PIM1 using [gamma-32P] ATP at 100 uM after 30 mins by scintillation counting
Serine/threonine-protein kinase pim-1, sequence (P11309 whole entry, looked up): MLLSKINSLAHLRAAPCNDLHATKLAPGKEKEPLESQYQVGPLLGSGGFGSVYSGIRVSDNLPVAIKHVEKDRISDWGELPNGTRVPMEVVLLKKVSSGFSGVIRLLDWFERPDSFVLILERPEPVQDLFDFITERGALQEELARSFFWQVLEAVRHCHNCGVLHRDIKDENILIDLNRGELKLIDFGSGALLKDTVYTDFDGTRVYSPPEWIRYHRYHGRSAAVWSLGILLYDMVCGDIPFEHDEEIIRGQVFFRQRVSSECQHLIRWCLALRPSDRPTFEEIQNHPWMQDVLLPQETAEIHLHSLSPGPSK
Procedure, shortened: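 Recombinant human Pim1 assayed as for CDK1/CDK5: histone H1 substrate, 15 μM [γ-32P]ATP final, 30 °C. Read by P81 filter binding and scintillation counting; activity expressed as percent of no-inhibitor control after blank subtraction.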

CAKI-1 = experiment: Growth inhibition of human Caki1 cells at 10 uM; type: functional; details: read-out: GI
[3] = Inhibition of GSK3 at 100 uM
Aorta [4] = experiment: Antiangiogenic activity in Fischer rat aorta fragments assessed as vessel outgrowth at 100 ug/mL after 5 days relative to ageladine-A sulfate; type: functional
[5] = molecular target: Protein kinase C epsilon type (Homo sapiens, UniProt Q02156); experiment: Binding affinity to PRKCE
Protein kinase C epsilon type, sequence (Q02156 whole entry): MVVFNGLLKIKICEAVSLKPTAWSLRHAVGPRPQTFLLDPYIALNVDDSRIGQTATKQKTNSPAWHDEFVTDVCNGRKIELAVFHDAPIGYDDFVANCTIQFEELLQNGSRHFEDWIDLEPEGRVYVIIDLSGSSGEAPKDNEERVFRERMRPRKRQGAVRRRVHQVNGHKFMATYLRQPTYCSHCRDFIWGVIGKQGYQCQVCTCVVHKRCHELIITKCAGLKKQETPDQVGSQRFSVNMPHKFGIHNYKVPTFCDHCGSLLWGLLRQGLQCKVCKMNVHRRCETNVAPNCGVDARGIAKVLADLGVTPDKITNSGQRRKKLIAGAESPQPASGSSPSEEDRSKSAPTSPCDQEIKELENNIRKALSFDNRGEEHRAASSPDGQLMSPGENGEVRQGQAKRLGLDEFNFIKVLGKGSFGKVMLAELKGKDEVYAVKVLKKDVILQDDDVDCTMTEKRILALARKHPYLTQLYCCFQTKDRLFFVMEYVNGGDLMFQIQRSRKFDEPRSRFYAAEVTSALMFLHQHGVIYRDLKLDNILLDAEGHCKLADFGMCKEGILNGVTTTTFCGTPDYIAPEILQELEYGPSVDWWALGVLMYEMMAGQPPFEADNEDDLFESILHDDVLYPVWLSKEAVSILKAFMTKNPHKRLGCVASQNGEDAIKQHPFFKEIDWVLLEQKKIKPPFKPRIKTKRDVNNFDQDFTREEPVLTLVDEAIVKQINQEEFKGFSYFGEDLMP
Procedure, shortened: (§1)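 Competition binding run by Ambit. They were mixed with ligand-loaded streptavidin magnetic beads and compound (40× DMSO stocks) in SeaBlock/PBS/Tween/DTT buffer. Incubation was 1 h at room temperature, then beads were washed. KD was determined from 11 concentrations plus a blank, in duplicate. A value of 40000 nM indicates no binding.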

[6] = molecular target: Non-receptor tyrosine-protein kinase TYK2 (Homo sapiens) (UniProt P29597); experiment: Binding affinity to JH domain of TYK2 assessed as ATP binding remaining at 10 uM
Procedure, shortened: (§2)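 Ambit phage-display competition binding against immobilized ATP-site ligands. Kinase-tagged T7 phage or HEK-293-expressed DNA-tagged kinases were incubated with liganded streptavidin beads and compound at 10 μM, 1 h at room temperature with shaking. After washing, retained kinase was quantified; readout is percent of control binding remaining.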

Aorta [7] = experiment: Antiangiogenic activity in Fischer rat aorta fragments assessed as vessel outgrowth at 10 ug/mL after 5 days; type: functional; details: 120 h
Procedure, shortened: (§3)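 Thoracic aorta rings (1 mm cross-sections) from 3–9 month-old female Fischer rats, each embedded in fibrin gel with 5 μg/mL aprotinin. Compound added from DMSO stock, max final 100 μg/mL, six replicates; 0.1% DMSO vehicle control. Grown 5 days at 37 °C in 5% CO2, medium changed on day 4. On day 5, microvessel outgrowth was scored manually at 40× as percent of field occupied.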

[8] = molecular target: Calcium/calmodulin-dependent protein kinase kinase 2 (Homo sapiens, UniProt Q96RR4); experiment: Binding affinity to CAMKK2
Calcium/calmodulin-dependent protein kinase kinase 2, sequence (Q96RR4 whole entry): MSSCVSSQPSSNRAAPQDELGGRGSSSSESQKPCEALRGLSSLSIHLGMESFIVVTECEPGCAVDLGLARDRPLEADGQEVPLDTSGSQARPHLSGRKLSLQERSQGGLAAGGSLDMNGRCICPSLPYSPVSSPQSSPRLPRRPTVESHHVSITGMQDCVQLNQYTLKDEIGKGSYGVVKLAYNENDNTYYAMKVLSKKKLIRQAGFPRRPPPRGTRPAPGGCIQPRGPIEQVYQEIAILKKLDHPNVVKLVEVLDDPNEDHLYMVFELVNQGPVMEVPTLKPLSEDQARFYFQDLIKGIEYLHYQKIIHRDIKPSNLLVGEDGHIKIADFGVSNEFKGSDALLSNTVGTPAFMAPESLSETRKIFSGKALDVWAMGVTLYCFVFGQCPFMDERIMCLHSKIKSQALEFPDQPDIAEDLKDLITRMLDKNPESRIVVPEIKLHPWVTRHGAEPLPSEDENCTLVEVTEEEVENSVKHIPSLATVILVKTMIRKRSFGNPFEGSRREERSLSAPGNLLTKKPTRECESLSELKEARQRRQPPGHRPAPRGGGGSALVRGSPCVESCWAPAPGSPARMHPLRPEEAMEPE
Procedure, shortened: (§4)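 Compounds were diluted from 40× DMSO stocks, 11 concentrations plus blank in duplicate. Incubation 1 h at room temperature with shaking in SeaBlock/PBS/Tween 20/DTT buffer, then bead wash. Kd determined; 40000 nM denotes no binding.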

[9] = molecular target: Mitogen-activated protein kinase kinase kinase 19 (Homo sapiens) (UniProt Q56UN5); experiment: Binding affinity to YSK4 assessed as ATP binding remaining at 10 uM; procedure, shortened: as §2
Mitogen-activated protein kinase kinase kinase 19 (Homo sapiens), sequence (Q56UN5 whole entry): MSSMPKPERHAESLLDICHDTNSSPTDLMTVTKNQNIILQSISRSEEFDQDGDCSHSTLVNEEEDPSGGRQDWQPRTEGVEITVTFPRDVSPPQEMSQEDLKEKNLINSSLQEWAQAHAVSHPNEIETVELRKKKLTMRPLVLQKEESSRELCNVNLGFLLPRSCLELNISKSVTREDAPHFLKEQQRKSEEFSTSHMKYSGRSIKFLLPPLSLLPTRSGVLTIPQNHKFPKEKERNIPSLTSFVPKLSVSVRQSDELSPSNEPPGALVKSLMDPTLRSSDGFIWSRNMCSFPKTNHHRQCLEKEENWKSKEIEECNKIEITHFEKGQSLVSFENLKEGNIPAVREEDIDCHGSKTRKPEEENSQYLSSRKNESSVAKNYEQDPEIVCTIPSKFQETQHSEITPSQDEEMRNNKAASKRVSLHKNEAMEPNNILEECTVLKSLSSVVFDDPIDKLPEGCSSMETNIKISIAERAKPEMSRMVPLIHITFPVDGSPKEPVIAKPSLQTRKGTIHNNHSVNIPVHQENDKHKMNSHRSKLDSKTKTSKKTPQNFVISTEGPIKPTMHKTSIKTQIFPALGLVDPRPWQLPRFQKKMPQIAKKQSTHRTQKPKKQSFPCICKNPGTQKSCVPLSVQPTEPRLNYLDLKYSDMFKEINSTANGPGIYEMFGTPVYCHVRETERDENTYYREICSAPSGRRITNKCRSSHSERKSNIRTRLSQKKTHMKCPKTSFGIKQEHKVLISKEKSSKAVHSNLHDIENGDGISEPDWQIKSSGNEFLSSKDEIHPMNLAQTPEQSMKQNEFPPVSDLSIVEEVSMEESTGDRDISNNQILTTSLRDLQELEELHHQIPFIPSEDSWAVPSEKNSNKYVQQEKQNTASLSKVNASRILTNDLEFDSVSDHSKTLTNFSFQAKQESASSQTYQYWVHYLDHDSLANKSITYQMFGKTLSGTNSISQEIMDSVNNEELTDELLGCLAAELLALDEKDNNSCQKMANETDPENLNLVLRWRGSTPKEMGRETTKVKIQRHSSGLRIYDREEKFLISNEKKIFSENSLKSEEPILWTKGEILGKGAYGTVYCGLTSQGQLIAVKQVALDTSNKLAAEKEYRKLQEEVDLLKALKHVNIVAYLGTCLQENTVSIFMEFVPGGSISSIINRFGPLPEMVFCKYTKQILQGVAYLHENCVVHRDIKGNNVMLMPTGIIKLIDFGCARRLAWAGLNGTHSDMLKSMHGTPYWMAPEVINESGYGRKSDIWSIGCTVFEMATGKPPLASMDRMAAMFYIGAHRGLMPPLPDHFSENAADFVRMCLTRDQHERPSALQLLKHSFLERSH

[10] = molecular target: Calcium/calmodulin-dependent protein kinase kinase 1 (Homo sapiens, UniProt Q8N5S9); experiment: Binding affinity to CAMKK1; procedure, shortened: as §1
Calcium/calmodulin-dependent protein kinase kinase 1, sequence (Q8N5S9 whole entry): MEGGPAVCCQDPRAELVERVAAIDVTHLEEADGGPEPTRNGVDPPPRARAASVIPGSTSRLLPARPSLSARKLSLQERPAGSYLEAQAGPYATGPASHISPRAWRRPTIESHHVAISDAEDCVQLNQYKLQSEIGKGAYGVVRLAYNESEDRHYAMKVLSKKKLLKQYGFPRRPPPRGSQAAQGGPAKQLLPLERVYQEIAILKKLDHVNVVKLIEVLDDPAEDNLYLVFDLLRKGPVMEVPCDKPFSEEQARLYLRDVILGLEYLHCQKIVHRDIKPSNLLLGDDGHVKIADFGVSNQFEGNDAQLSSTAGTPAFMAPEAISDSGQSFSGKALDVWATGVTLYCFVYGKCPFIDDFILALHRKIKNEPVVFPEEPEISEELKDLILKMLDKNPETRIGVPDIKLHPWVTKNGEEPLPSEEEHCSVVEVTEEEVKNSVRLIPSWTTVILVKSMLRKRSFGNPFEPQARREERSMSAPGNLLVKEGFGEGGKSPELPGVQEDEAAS

[11] = Toxicity in human M14 cells; type: cell-based; details: read-out: LD50 (the source's name)
Procedure, shortened: (§5)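 NCI-60 human cancer cell line screen, two-stage. All lines first receive a single 10 μM dose. Selected compounds then go to a five-concentration assay spanning 100 μM to 10 nM, with 48 h exposure. LD50 (cell kill) is derived from the dose-response and kept separate from GI50 (growth retardation without cell death).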

Aorta [12] = experiment: Antiangiogenic activity in Fischer rat aorta fragments assessed as vessel outgrowth at 0.1 ug/mL after 5 days; type: functional; details: 120 h; procedure, shortened: as §3
[13] = Toxicity in human SK-MEL-5 cells; type: cell-based; details: read-out: LD50 (the source's name); procedure, shortened: as §5
[14] = molecular target: Casein kinase I isoform alpha (Sus scrofa, UniProt O19175); experiment: Inhibition of porcine brain CK1 using RRKHAAIGpSAYSITA as substrate
Casein kinase I isoform alpha, sequence (O19175 whole entry, canonical isoform): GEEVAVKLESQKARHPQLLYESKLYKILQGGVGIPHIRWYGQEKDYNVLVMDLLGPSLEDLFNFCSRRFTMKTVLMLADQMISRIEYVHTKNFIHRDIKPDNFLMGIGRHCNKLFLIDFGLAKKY

[15] = Toxicity in human NCI-H460 cells; type: cell-based; details: read-out: LD50 (the source's name); procedure, shortened: as §5
[16] = Toxicity in human IGROV1 cells; type: cell-based, IGROV-1; details: read-out: LD50 (the source's name); procedure, shortened: as §5
[17] = molecular target: 72 kDa type IV collagenase (Homo sapiens, UniProt P08253); experiment: Inhibition of human recombinant MMP2 using MOCAc-Pro-Leu-Gly-Leu-A2pr(Dnp)-Ala-Arg- NH2 as substrate at 20 ug/ml preincubated for 10 mins measured after 3 hrs by fluorescence assay
72 kDa type IV collagenase, sequence (P08253 110-660 limits assumed): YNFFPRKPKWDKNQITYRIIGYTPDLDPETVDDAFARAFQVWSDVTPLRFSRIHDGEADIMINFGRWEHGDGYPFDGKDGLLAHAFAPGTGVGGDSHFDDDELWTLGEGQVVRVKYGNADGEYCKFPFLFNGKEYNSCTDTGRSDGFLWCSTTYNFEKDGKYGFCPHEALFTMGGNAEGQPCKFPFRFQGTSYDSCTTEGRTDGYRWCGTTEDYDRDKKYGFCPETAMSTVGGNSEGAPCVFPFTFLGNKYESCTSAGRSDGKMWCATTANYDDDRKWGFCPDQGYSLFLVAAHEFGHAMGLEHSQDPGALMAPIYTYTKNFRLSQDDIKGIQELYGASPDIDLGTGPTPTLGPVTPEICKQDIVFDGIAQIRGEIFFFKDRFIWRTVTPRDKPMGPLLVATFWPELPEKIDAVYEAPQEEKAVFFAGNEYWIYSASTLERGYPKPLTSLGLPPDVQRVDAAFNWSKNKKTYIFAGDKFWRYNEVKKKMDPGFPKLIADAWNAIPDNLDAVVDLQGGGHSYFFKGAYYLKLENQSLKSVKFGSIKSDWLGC
Procedure, shortened: (§6)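 Fluorogenic MMP assay (modified Knight method) in TNC buffer: 50 mM Tris-HCl pH 7.5, 150 mM NaCl, 10 mM CaCl2, 0.05% Brij-35. Enzyme stock was 5 ng/mL for MMP-2 and 40 ng/mL for MT1-MMP, preincubated with sample 10 min at 37 °C. Substrate solution at 10 μM was added, then incubated 3 h at 37 °C. Fluorescence read at ex 328/em 393 nm; a no-enzyme blank was subtracted. Controls were batimastat and 1% DMSO.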

Aorta [18] = experiment: Antiangiogenic activity in Fischer rat aorta fragments assessed as vessel outgrowth after 5 days; type: functional, tissue-based; details: 120 h; procedure, shortened: as §3
NCI60 = experiment: Growth inhibition of human NCI60 cells at 1 to 10 uM; type: functional, cell-based
[19] = Toxicity in human Caki1 cells; type: cell-based, CAKI-1; details: read-out: LD50 (the source's name); procedure, shortened: as §5
[20] = molecular target: Calcium/calmodulin-dependent protein kinase type II subunit gamma (Homo sapiens, UniProt Q13555); experiment: Binding affinity to CAMK2G; procedure, shortened: as §4
Calcium/calmodulin-dependent protein kinase type II subunit gamma, sequence (Q13555 whole entry): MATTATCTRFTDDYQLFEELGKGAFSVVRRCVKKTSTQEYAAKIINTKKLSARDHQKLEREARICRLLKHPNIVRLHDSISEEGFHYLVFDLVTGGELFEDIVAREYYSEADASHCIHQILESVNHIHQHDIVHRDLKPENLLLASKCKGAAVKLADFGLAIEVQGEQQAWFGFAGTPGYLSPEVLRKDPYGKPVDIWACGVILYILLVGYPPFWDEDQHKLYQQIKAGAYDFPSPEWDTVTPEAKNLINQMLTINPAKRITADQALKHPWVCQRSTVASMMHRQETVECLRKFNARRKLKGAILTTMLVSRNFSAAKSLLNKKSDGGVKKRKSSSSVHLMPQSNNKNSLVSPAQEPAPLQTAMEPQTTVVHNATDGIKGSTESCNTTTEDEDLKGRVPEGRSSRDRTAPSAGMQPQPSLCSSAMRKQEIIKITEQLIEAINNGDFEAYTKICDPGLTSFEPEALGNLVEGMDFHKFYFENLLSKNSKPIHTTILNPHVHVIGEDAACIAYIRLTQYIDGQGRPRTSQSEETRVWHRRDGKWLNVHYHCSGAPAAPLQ

[21] = Binding affinity to DYRK2 assessed as ATP binding remaining at 10 uM; procedure, shortened: as §2
Aorta [22] = experiment: Antiangiogenic activity in Fischer rat aorta fragments assessed as vessel outgrowth at 100 ug/mL after 5 days; type: functional; details: 120 h; procedure, shortened: as §3
Aorta [23] = experiment: Antiangiogenic activity in Fischer rat aorta fragments assessed as vessel outgrowth at 1 ug/mL after 5 days; type: functional; details: 120 h; procedure, shortened: as §3
[24] = molecular target: Matrix metalloproteinase-14 (Homo sapiens, UniProt P50281); experiment: Inhibition of MMP14 using MOCAc-Pro-Leu-Gly-Leu-A2pr(Dnp)-Ala-Arg- NH2 as substrate at 20 ug/ml preincubated for 10 mins measured after 3 hrs by fluorescence assay; procedure, shortened: as §6
[25] = molecular target: Dual specificity tyrosine-phosphorylation-regulated kinase 1A (Homo sapiens) (UniProt Q13627); experiment: Binding affinity to DYRK1A assessed as ATP binding remaining at 10 uM; procedure, shortened: as §2

## Nc1nc2c(-c3ccccn3)nccc2[nH]1
Malme-3M
  Activity: 30%
Aorta [1]
  fold change (FC): 14
[2]
  inhibition: inactive
CAKI-1
  inhibition of growth at 10 µM: 95%
[3]
  inhibition: inactive
Aorta [4]
  fold change (FC): 3
[5]
  Kd: 40 µM
[6]
  Activity: Active
Aorta [7]
  inhibition at 10 µg/mL: 56%
[8]
  Kd: 40 µM
[9]
  Activity: Active
[10]
  Kd: 40 µM
[11]
  CC50: 25 µM
Aorta [12]
  inhibition at 0.1 µg/mL: 4%
[13]
  CC50: 25 µM
[14]
  IC50: 10 µM
[15]
  CC50: 25 µM
[16]
  CC50: 25 µM
[17]
  inhibition: 22%
Aorta [18]
  IC50: 8 µg/mL (≈ 37.9 µM)
NCI60
  growth inhibition (GI): Active
[19]
  CC50: 25 µM
[20]
  Kd: 40 µM
[21]
  Activity: Active
Aorta [22]
  inhibition at 100 µg/mL: 100%
Aorta [23]
  inhibition at 1 µg/mL: 16%
[24]
  inhibition: 6%
[25]
  Activity: Active
